Test [1] is filed under the species Homo sapiens. The experiment in a line: Tumor-specific activity against human breast tumor type at 5 ug/mL concentration after 1 hr exposure time; Activity= no of responses/ no tested,1/2. The class given is functional.
Test [2] is filed under the species Homo sapiens. Kind of test: Tumor-specific activity against human ovary tumor type at 0.5 ug/mL concentration after 1 hr exposure time; Activity= no of responses/ no tested,2/2. The class given is functional, Female gonad.
Test [3] is filed under the species Homo sapiens. Kind of test: Tumor-specific activity against human colon tumor type at 50 ug/mL concentration after 1 hr exposure time; Activity= no of responses/ no tested,4/5. The class given is functional.
Test [4] is filed under the species Homo sapiens. The experiment in a line: Tumor-specific activity against human total tumor type at 50 ug/mL concentration after 1 hr exposure time; Activity= no of responses/ no tested,8/10. The class given is functional.
The species named for test [5] is Homo sapiens. The experiment in a line: Tumor-specific activity against human gastric tumor type at 5 ug/mL concentration after 1 hr exposure time; Activity= no of responses/ no tested,1/1. The class given is functional, Stomach.
The species named for test [6] is Homo sapiens. Kind of test: Tumor-specific activity against human breast tumor type at 50 ug/mL concentration after 1 hr exposure time; Activity= no of responses/ no tested,1/2. The test is classed as functional.
The species entered for test [7] is Homo sapiens. The experiment in a line: Tumor-specific activity against human total tumor type at 5 ug/mL concentration after 1 hr exposure time; Activity= no of responses/ no tested,8/10. The test is classed as functional.
In test [8] the test system is RPMI-8226. The experiment in a line: In vitro inhibition of tumor cell growth in the human myeloma 8226/ADR system. The class given is functional, cell-based. A digest of the protocol:
(§1)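 Cells trypsinized, seeded at 7500 cells/well, attached overnight. Serially diluted agent added to quadruplicate cultures; 24 h at 37 °C, 5% CO2, with [3H]thymidine 0.5 μCi/well during the last 4 h. Incorporation counted by scintillation; percent of media-only control from mean CPM. IC50 by linear forecast on a percent control vs log concentration plot.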

Test [9] is filed under the species Homo sapiens. Kind of test: Compound was tested in vitro for activity in a human tumor cloning system at 5 ug/mL concentration after 1 hr exposure time. The class given is functional. In outline:
(§2)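 Human tumor cloning assay on single-cell suspensions from patient solid tumors and effusions. Cells were exposed for 1 h at 37 °C in McCoy's 5A with 10% heat-inactivated FCS, washed twice, then plated at 5×10^5 cells/mL in 0.3% agar CMRL 1066 over a feeder layer. Colonies (>50 cells) were counted around day 14. A run was evaluable with ≥20 control colonies and under 30% survival with 200 μg/mL vanadate.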

Test [10] is filed under the species Homo sapiens. The experiment in a line: Compound was tested in vitro for activity in a human tumor cloning system at 0.5 ug/mL concentration after 1 hr exposure time. The test is classed as functional. In outline:
as §2

The species named for test [11] is Homo sapiens. Kind of test: Compound was tested in vitro for activity in a human tumor cloning system at 50 ug/mL concentration after 1 hr exposure time. The class given is functional. In outline: as §2
For test [12], the species on record is Homo sapiens. Kind of test: Compound was tested in vitro for activity in a human tumor cloning system at 5 ug/mL concentration after continuous exposure time. The test is classed as functional. A digest of the protocol: (§3)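 Human tumor cloning assay on single-cell suspensions from patient solid tumors and effusions. Drug from DMSO stock was mixed into 0.3% agar CMRL 1066 with the cells, at 5×10^5 cells/mL over a feeder layer, and left for continuous exposure. Colonies (>50 cells) were counted around day 14 by inverted microscope. A run was evaluable with ≥20 control colonies and under 30% survival with 200 μg/mL vanadate.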

Test [13] is filed under the species Homo sapiens. The experiment in a line: Tumor-specific activity against human colon tumor type at 5 ug/mL concentration after 1 hr exposure time; Activity= no of responses/ no tested,4/5. The test is classed as functional.
The species named for test [14] is Homo sapiens. Kind of test: Compound was tested in vitro for activity in a human tumor cloning system at 0.5 ug/mL concentration after continuous exposure time. The test is classed as functional. In outline:
as §3

Test [15] is filed under the species Homo sapiens. The experiment in a line: Tumor-specific activity against human ovary tumor type at 50 ug/mL concentration after 1 hr exposure time; Activity= no of responses/ no tested,2/2. The class given is functional, Female gonad.
The subject of test [16] is RPMI-8226. Kind of test: In vitro inhibition of tumor cell growth in the human myeloma 8226 system. The class given is functional, cell-based. A digest of the protocol:
as §1

The species entered for test [17] is Homo sapiens. Kind of test: Compound was tested in vitro for activity in a human tumor cloning system at 50 ug/mL concentration after continuous exposure time. The class given is functional. In outline:
as §3

For test [18], the system named is MCF7. Kind of test: In vitro inhibition of tumor cell growth in the human mammary carcinoma MCF-7/ADR system. The class given is functional, cell-based. A digest of the protocol: as §1
The species entered for test [19] is Homo sapiens. The experiment in a line: Tumor-specific activity against human colon tumor type at 0.5 ug/mL concentration after 1 hr exposure time; Activity= no of responses/ no tested,[…]. The class given is functional.
Test [20] is filed under the species Homo sapiens. Kind of test: Tumor-specific activity against human ovary tumor type at 5 ug/mL concentration after 1 h exposure time; Activity= no of responses/ no tested,2/2. The class given is functional, Female gonad.
Test [21] relates to MCF7. The experiment in a line: In vitro inhibition of tumor cell growth in the human mammary tumor MCF-7 system. The test is classed as functional, cell-based. A digest of the protocol: as §1
Test [22] is filed under the species Homo sapiens. The experiment in a line: Tumor-specific activity against human gastric tumor type at 50 ug/mL concentration after 1 hr exposure time; Activity= no of responses/ no tested,1/1. The class given is functional, Stomach.
The species named for test [23] is Homo sapiens. The experiment in a line: Tumor-specific activity against human breast tumor type at 0.5 ug/mL concentration after 1 hr exposure time; Activity= no of responses/ no tested,0/2. The test is classed as functional.
Test [24] is filed under the species Homo sapiens. Kind of test: Tumor-specific activity against human gastric tumor type at 0.5 ug/mL concentration after 1 hr exposure time; Activity= no of responses/ no tested,1/1. The class given is functional, Stomach.
For test [25], the species on record is Homo sapiens. Kind of test: Tumor-specific activity against human total tumor type at 0.5 ug/mL concentration after 1 hr exposure time; Activity= no of responses/ no tested,4/10. The test is classed as functional.
The species named for test [26] is Homo sapiens. The experiment in a line: Tumor-specific activity against human gastric tumor type at 50 ug/mL concentration after 1 hr exposure time; Activity= no of responses/ no tested, 1/1. The class given is functional, Stomach.
The species named for test [27] is Homo sapiens. The experiment in a line: Tumor-specific activity against human lung, non-small cell tumor type at 50 ug/mL concentration after 1 hr exposure time; Activity= no of responses/ no of evaluable, […]. The test is classed as functional.
The species entered for test [28] is Homo sapiens. Kind of test: Tumor-specific activity against human total tumor type at 5 ug/mL concentration after 1 hr exposure time; Activity= no of responses/ no tested, 4/5.
The species entered for test [29] is Homo sapiens. The experiment in a line: Tumor-specific activity against human breast tumor type at 0.5 ug/mL concentration after 1 hr exposure time; Activity= no of responses/ no tested, 0/1. The test is classed as functional.
For test [30], the species on record is Homo sapiens. Kind of test: Tumor-specific activity against human breast tumor type at 50 ug/mL concentration after 1 hr exposure time; Activity= no of responses/ no tested, […]. The test is classed as functional.
For test [31], the species on record is Homo sapiens. Kind of test: Tumor-specific activity against human ovary tumor type at 0.5 ug/mL concentration after 1 hr exposure time; Activity= no of responses/ no tested, 1/2. The test is classed as functional, Female gonad.
The species named for test [32] is Homo sapiens. Kind of test: Tumor-specific activity against human ovary tumor type at 5 ug/mL concentration after 1 hr exposure time; Activity= no of responses/ no tested, 1/1. The class given is functional, Female gonad.
For test [33], the species on record is Homo sapiens. The experiment in a line: Tumor-specific activity against human total tumor type at 50 ug/mL concentration after 1 h exposure time; Activity= no of responses/ no tested, 5/5. The test is classed as functional.
The species named for test [34] is Homo sapiens. The experiment in a line: Tumor-specific activity against human total tumor type at 0.5 ug/mL concentration after 1 hr exposure time; Activity= no of responses/ no tested, 2/5. The class given is functional.
Test [35] is filed under the species Homo sapiens. The experiment in a line: Tumor-specific activity against human gastric tumor type at 0.5 ug/mL concentration after 1 hr exposure time; Activity= no of responses/ no tested, 1/1. The class given is functional, Stomach.
For test [36], the species on record is Homo sapiens. The experiment in a line: Tumor-specific activity against human ovary tumor type at 50 ug/mL concentration after 1 hr exposure time; Activity= no of responses/ no tested, 1/1. The test is classed as functional, Female gonad.
The species entered for test [37] is Homo sapiens. Kind of test: Tumor-specific activity against human gastric tumor type at 5 ug/mL concentration after 1 hr exposure time; Activity= no of responses/ no tested, 2/2. The test is classed as functional, Stomach.
The species named for test [38] is Homo sapiens. The experiment in a line: Tumor-specific activity against human lung, non-small cell tumor type at 0.5 ug/mL concentration after 1 hr exposure time; Activity= no of responses/ no of evaluable, 0/1. The class given is functional.
The species entered for test [39] is Homo sapiens. Kind of test: Tumor-specific activity against human breast tumor type at 5 ug/mL concentration after 1 hr exposure time; Activity= no of responses/ no tested, […]. The class given is functional.

Turning to `CCN(CC)CC(O)CNc1ccc(NCC2CO2)c2c1C(=O)c1ccccc1C2=O.O=C(O)/C=C/C(=O)O` (centres undefined), the Activity in [1] is listed as 1; in test [2] it was 2; in [3], 4; in test [4] it was 8; in test [5], 1; in test [6] it was 1. For the same molecule, the Activity was 8 in test [7]; 4 in [13]; 2 in [15]; 1 in [19]; 2 in [20]; 1 in [22]. Besides, the results for the Activity in [23], in test [24] and in [25] were 0, 1 and 4, respectively. Besides, the IC50 – broadly, the point on the concentration scale where inhibition reaches its midpoint – amounted to 9 nM in test [8], 10 nM in [16], 20 nM in test [18] and 40 nM in [21]. The % responders at 5 µg/mL was 80% in [9] and 89% in [12]. The % responders at 0.5 µg/mL was found to be 40% in [10] and 89% in [14]. For the same molecule, the % responders at 50 µg/mL came to 80% in [11] and 100% in [17].

In the case of `O=C1c2ccccc2C(=O)c2c(NCC(O)CNCc3ccccc3)ccc(NCC(O)CCl)c21` (centres undefined), the IC50 in [8] was determined as 14300 nM; in test [16], 11100 nM; in test [18], 12400 nM; in test [21], 8200 nM.

In the case of `O=C1c2c(O)ccc(O)c2C(=O)c2c(NCCNCCO)ccc(NCCNCCO)c21` [MITOXANTRONE], the IC50 stood at 180 nM in [8], 30 nM in test [16], 4000 nM in [18] and 5 nM in [21].

Consider `COc1cccc2c1C(=O)c1c(O)c3c(c(O)c1C2=O)C[C@@](O)(C(=O)CO)C[C@@H]3O[C@H]1C[C@H](N)[C@H](O)[C@H](C)O1` [DOXORUBICIN], for which the IC50 in test [8] is 560 nM; in test [16] it was 33 nM.

`CCN(CC)CC(O)CNc1ccc(N)c2c1C(=O)c1ccccc1C2=O` (centres undefined) displayed an IC50 in test [21] of 6000 nM.

As for `CCN(CC)CC(O)CNc1ccc(NCC(O)CCl)c2c1C(=O)c1ccccc1C2=O` (centres undefined), the Activity in test [26] worked out at 1; in test [27], 1; in test [28], 4; in test [29], 0; in [30], 1; in [31] it was 1. Moreover, the Activity is 2 in test [32]; 5 in test [33]; 2 in test [34]; 1 in test [35]; 2 in test [36]; 1 in [37]. Further, the Activity in test [38] and in [39] was 0 throughout. The IC50 amounted to 70 nM in [8], 210 nM in [16], 720 nM in test [18] and 430 nM in [21]. The figures for the % responders at 5 µg/mL in test [9] and in test [12] were 80% and 100%, respectively. For the same molecule, the values for the % responders at 0.5 µg/mL in test [10] and in test [14] were 40% and 50%, respectively. Further, the % responders at 50 µg/mL in [11] and in test [17] was 100% each time.

For the molecule `CCCNCC(O)CNc1ccc(NCC(O)CCl)c2c1C(=O)c1ccccc1C2=O` (centres undefined), the IC50 in test [8] worked out at 12500 nM; in test [16], 9600 nM; in test [18] it was 8700 nM; in [21] it was 3450 nM.

Source of the values: ChEMBL document CHEMBL1125355, “Novel non-cross resistant diaminoanthraquinones as potential chemotherapeutic agents” (J Med Chem, 1992).
